Data: ChEMBL document CHEMBL3351726 (J Med Chem, 2014)
Residues, ends and D or L forms follow the SMILES beside them.

Key:
[1] = Retention time of the compound measured over 30 mins at flow rate of 1 mL/min by HPLC; type: physicochemical; conditions: 0.5 h
In short: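 Reversed-phase analytical HPLC or LC−MS on a SymmetryShield RP18 column (5 μm, 4.6 × 150 mm). Gradient 10−60% B over 30 min at 1 mL/min; A = 0.1% TFA in water, B = 0.1% TFA in acetonitrile.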

[2] = target: Sodium channel protein type 9 subunit alpha (Homo sapiens, UniProt Q15858); assay: Inhibition of human Nav1.7 expressed in HEK-293 cells at -130 to -110 mV holding potential by whole-cell voltage clamp analysis; type: cell-based, HEK293
Sequence of Sodium channel protein type 9 subunit alpha (Q15858 whole entry): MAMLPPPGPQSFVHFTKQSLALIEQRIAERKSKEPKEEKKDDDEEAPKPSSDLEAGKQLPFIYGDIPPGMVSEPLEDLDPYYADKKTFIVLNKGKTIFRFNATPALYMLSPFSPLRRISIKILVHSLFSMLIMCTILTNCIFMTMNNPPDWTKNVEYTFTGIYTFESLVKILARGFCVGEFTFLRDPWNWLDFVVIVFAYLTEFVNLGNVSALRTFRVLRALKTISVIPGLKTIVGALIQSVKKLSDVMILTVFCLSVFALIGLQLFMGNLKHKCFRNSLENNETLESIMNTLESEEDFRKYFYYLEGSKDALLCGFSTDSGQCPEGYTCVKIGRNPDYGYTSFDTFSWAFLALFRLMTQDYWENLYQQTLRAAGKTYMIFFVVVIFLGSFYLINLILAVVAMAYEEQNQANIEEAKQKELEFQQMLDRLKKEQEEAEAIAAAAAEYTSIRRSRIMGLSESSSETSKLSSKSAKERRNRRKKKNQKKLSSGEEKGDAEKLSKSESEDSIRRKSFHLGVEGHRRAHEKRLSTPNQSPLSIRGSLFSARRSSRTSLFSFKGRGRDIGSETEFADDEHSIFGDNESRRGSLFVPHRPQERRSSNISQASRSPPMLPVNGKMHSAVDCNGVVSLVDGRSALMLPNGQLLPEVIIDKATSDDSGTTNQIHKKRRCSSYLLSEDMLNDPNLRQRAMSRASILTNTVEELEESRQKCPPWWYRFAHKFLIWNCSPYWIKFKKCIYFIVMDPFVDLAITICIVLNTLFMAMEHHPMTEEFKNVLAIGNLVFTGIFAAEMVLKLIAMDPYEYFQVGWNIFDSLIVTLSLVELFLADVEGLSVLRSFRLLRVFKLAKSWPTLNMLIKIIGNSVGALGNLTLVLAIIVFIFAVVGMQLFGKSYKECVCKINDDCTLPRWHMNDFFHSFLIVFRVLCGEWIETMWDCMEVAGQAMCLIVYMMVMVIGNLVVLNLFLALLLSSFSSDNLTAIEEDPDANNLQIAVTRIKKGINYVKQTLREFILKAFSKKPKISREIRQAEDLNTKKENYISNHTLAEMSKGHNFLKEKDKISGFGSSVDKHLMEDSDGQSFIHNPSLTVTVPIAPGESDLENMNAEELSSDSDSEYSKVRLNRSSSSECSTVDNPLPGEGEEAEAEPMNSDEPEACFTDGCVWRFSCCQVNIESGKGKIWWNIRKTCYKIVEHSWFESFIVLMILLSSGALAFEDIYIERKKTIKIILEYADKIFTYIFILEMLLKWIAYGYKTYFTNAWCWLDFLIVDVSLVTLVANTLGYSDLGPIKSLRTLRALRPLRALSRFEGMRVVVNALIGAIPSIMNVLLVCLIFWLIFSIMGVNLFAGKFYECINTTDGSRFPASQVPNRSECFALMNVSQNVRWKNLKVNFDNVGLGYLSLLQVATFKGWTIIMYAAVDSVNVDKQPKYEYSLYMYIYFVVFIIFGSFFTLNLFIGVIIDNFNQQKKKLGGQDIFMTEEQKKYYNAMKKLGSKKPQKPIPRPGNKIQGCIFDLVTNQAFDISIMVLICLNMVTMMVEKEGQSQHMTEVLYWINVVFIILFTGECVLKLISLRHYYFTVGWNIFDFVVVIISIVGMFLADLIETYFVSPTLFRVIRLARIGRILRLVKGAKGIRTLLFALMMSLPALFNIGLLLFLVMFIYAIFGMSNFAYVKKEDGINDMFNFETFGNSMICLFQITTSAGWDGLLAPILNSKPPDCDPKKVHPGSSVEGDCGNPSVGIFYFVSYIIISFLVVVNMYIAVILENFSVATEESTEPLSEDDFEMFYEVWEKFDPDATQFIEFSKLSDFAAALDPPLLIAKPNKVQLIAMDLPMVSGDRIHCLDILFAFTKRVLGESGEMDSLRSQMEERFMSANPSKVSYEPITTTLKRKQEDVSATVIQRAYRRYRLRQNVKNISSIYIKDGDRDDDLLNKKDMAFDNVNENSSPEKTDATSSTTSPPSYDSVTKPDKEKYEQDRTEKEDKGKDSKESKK

[3] = Retention time of the compound measured over 15 mins at flow rate of 1 mL/min by HPLC
HEK293 = assay: Selectivity ratio of IC50 for rat Nav1.2 expressed in HEK-293 cells to IC50 for human Nav1.7 expressed in HEK-293 cells; type: cell-based

Which results are given for `CSCC[C@@H]1NC(=O)[C@H](Cc2c[nH]c3ccccc23)NC(=O)[C@H](CCCCN)NC(=O)[C@H](CCC(N)=O)NC(=O)[C@@H](NC(=O)[C@@H](N)Cc2ccc(O)cc2)CSSC[C@@H]2NC(=O)[C@@H]3CSSC[C@@H](C(=O)N[C@@H](CCCCN)C(=O)N[C@@H](CCCCN)C(=O)N[C@@H](CCCCN)C(=O)N[C@@H](CC(C)C)C(=O)N[C@@H](Cc4c[nH]c5ccccc45)C(=O)O)NC(=O)[C@H](Cc4c[nH]c5ccccc45)NC(=O)[C@H](CC(C)C)NC(=O)[C@H](CCCNC(=N)N)NC(=O)[C@H](CSSC[C@H](NC(=O)[C@H]([C@@H](C)O)NC(=O)[C@H](Cc4c[nH]c5ccccc45)NC1=O)C(=O)N[C@@H](CC(=O)O)C(=O)N[C@@H](CCC(=O)O)C(=O)N[C@@H](CCC(=O)O)C(=O)N[C@@H](CCCNC(=N)N)C(=O)N[C@@H](CCCCN)C(=O)N3)NC(=O)[C@H](C(C)C)NC(=O)[C@H](CC(C)C)NC(=O)CNC(=O)[C@H](CCC(=O)O)NC2=O` (HELM PEPTIDE1{Y.C.Q.K.W.M.W.T.C.D.E.E.R.K.C.C.E.G.L.V.C.R.L.W.C.K.K.K.L.W}$PEPTIDE1,PEPTIDE1,2:R3-16:R3|PEPTIDE1,PEPTIDE1,9:R3-21:R3|PEPTIDE1,PEPTIDE1,15:R3-25:R3$$$V2.0)?
Retention_time [1]: 14.78 min; IC50 [2]: 293 nM; Retention_time [3]: 8.66 min

What does the source list for `[H][C@]12CSSC[C@@H](C(=O)N[C@@H](CCCCN)C(=O)N[C@@H](CCCCN)C(=O)N[C@H](C(=O)N[C@@H](CC(C)C)C(=O)N[C@@H](Cc3c[nH]c4ccccc34)C(=O)O)[C@@H](C)CC)NC(=O)[C@H](Cc3c[nH]c4ccccc34)NC(=O)[C@H](CC(C)C)NC(=O)[C@H](CCCNC(=N)N)NC(=O)[C@]3([H])CSSC[C@]([H])(NC(=O)[C@]([H])([C@@H](C)O)NC(=O)[C@H](Cc4c[nH]c5ccccc45)NC(=O)[C@H](CCSC)NC(=O)[C@H](Cc4c[nH]c5ccccc45)NC(=O)[C@H](CCCCN)NC(=O)[C@H](CCC(N)=O)NC(=O)[C@@H](NC(=O)[C@@H](N)Cc4ccc(O)cc4)CSSC[C@]([H])(NC1=O)C(=O)N[C@@H](CCC(=O)O)C(=O)NCC(=O)N[C@@H](CC(C)C)C(=O)N[C@@H](C(C)C)C(=O)N3)C(=O)N[C@@H](CC(=O)O)C(=O)N[C@@H](CO)C(=O)N[C@@H](C)C(=O)N[C@@H](CCCNC(=N)N)C(=O)N[C@@H](CCCCN)C(=O)N2` (HELM PEPTIDE1{Y.C.Q.K.W.M.W.T.C.D.S.A.R.K.C.C.E.G.L.V.C.R.L.W.C.K.K.I.L.W}$PEPTIDE1,PEPTIDE1,2:R3-16:R3|PEPTIDE1,PEPTIDE1,9:R3-21:R3|PEPTIDE1,PEPTIDE1,15:R3-25:R3$$$V2.0)?
Retention_time [1]: 15.95 min; Ratio IC50 (HEK293): 20; Retention_time [3]: 9.54 min

Which Retention_time [1] does the source give for `[H][C@]12CSSC[C@@H](C(=O)N[C@@H](CCCCN)C(=O)N[C@@H](CCCCN)C(=O)N[C@@H](CCCCN)C(=O)N[C@@H](CC(C)C)C(=O)N[C@@H](Cc3c[nH]c4ccccc34)C(=O)O)NC(=O)[C@H](Cc3c[nH]c4ccccc34)NC(=O)[C@H](CC(C)C)NC(=O)[C@H](CCCNC(=N)N)NC(=O)[C@]3([H])CSSC[C@]([H])(NC(=O)[C@]([H])([C@@H](C)O)NC(=O)[C@H](Cc4c[nH]c5ccccc45)NC(=O)[C@H](CCSC)NC(=O)[C@H](Cc4c[nH]c5ccccc45)NC(=O)[C@H](CCCCN)NC(=O)[C@H](CCC(N)=O)NC(=O)[C@@H](NC(=O)[C@@H](N)Cc4ccc(O)cc4)CSSC[C@]([H])(NC1=O)C(=O)N[C@@H](CCC(=O)O)C(=O)NCC(=O)N[C@@H](CC(C)C)C(=O)N[C@@H](C(C)C)C(=O)N3)C(=O)N[C@@H](CC(=O)O)C(=O)N[C@@H](CO)C(=O)N[C@@H](C)C(=O)N[C@@H](CCCNC(=N)N)C(=O)N[C@@H](CCCCN)C(=O)N2` (HELM PEPTIDE1{Y.C.Q.K.W.M.W.T.C.D.S.A.R.K.C.C.E.G.L.V.C.R.L.W.C.K.K.K.L.W}$PEPTIDE1,PEPTIDE1,2:R3-16:R3|PEPTIDE1,PEPTIDE1,9:R3-21:R3|PEPTIDE1,PEPTIDE1,15:R3-25:R3$$$V2.0) here?
The Retention_time was 16.59 min.

What about the Ratio IC50 (HEK293) of the same compound?
The Ratio IC50 was 24.

What about the Retention_time [3] of the same compound?
The Retention_time was 9.86 min.

Which results are given for `CC[C@H](C)[C@H](NC(=O)[C@](C)(CC(C)C)NC(=O)[C@H](CCCCN)NC(=O)[C@H](CCCCN)NC(=O)[C@H](CCCCN)NC(=O)[C@@H]1CSSC[C@@H]2NC(=O)[C@H](CCCCN)NC(=O)[C@H](CCCNC(=N)N)NC(=O)[C@H](C)NC(=O)[C@H](CO)NC(=O)[C@H](CC(=O)O)NC(=O)[C@@H]3CSSC[C@H](NC(=O)[C@H](C(C)C)NC(=O)[C@H](CC(C)C)NC(=O)CNC(=O)[C@H](CCC(=O)O)NC(=O)[C@H](CSSC[C@H](NC(=O)[C@@H](N)Cc4ccc(O)cc4)C(=O)N[C@@H](CCC(N)=O)C(=O)N[C@@H](CCCCN)C(=O)N[C@@H](Cc4c[nH]c5ccccc45)C(=O)N[C@@H](CCSC)C(=O)N[C@@H](Cc4c[nH]c5ccccc45)C(=O)N[C@@H]([C@@H](C)O)C(=O)N3)NC2=O)C(=O)N[C@@H](CCCNC(=N)N)C(=O)N[C@@H](CC(C)C)C(=O)N[C@@H](Cc2c[nH]c3ccccc23)C(=O)N1)C(=O)O` (HELM PEPTIDE1{Y.C.Q.K.W.M.W.T.C.D.S.A.R.K.C.C.E.G.L.V.C.R.L.W.C.K.K.K.[CC(C)C[C@](C)(N[*:1])C(=O)[*:2]].I}$PEPTIDE1,PEPTIDE1,2:R3-16:R3|PEPTIDE1,PEPTIDE1,9:R3-21:R3|PEPTIDE1,PEPTIDE1,15:R3-25:R3$$$V2.0)?
Retention_time [1]: 14.87 min; Ratio IC50 (HEK293): 34.2; Retention_time [3]: 9.03 min

Which Retention_time [1] does the source give for `CSCC[C@@H]1NC(=O)[C@H](Cc2c[nH]c3ccccc23)NC(=O)[C@H](CCCCN)NC(=O)[C@H](CCC(N)=O)NC(=O)[C@@H](NC(=O)[C@@H](N)Cc2ccc(O)cc2)CSSC[C@@H]2NC(=O)[C@@H]3CSSC[C@@H](C(=O)N[C@@H](CCCCN)C(=O)N[C@@H](CCCCN)C(=O)N[C@@H](CCCCN)C(=O)N(C)[C@@H](CC(C)C)C(=O)N[C@@H](Cc4c[nH]c5ccccc45)C(=O)O)NC(=O)[C@H](Cc4c[nH]c5ccccc45)NC(=O)[C@H](CC(C)C)NC(=O)[C@H](CCCNC(=N)N)NC(=O)[C@H](CSSC[C@H](NC(=O)[C@H]([C@@H](C)O)NC(=O)[C@H](Cc4c[nH]c5ccccc45)NC1=O)C(=O)N[C@@H](CC(=O)O)C(=O)N[C@@H](CO)C(=O)N[C@@H](C)C(=O)N[C@@H](CCCNC(=N)N)C(=O)N[C@@H](CCCCN)C(=O)N3)NC(=O)[C@H](C(C)C)NC(=O)[C@H](CC(C)C)NC(=O)CNC(=O)[C@H](CCC(=O)O)NC2=O` (HELM PEPTIDE1{Y.C.Q.K.W.M.W.T.C.D.S.A.R.K.C.C.E.G.L.V.C.R.L.W.C.K.K.K.[meL].W}$PEPTIDE1,PEPTIDE1,2:R3-16:R3|PEPTIDE1,PEPTIDE1,9:R3-21:R3|PEPTIDE1,PEPTIDE1,15:R3-25:R3$$$V2.0) here?
The Retention_time was 15.1 min.

What about the Ratio IC50 (HEK293) of the same compound?
Its Ratio IC50 is 2.8.

And the Retention_time [3]?
The Retention_time was 9.04 min.

With `CSCC[C@@H]1NC(=O)[C@H](Cc2c[nH]c3ccccc23)NC(=O)[C@H](CCCCN)NC(=O)[C@H](CCC(N)=O)NC(=O)[C@@H](NC(=O)[C@@H](N)Cc2ccc(O)cc2)CSSC[C@@H]2NC(=O)[C@@H]3CSSC[C@@H](C(=O)N[C@@H](CCCCN)C(=O)N[C@@H](CCCCN)C(=O)N[C@@H](CCCCN)C(=O)N[C@@H](CC(C)C)C(=O)N[C@@H](Cc4c[nH]c5ccccc45)C(=O)O)NC(=O)[C@H](Cc4c[nH]c5ccccc45)NC(=O)[C@H](CC(C)C)NC(=O)[C@H](CCCNC(=N)N)NC(=O)[C@H](CSSC[C@H](NC(=O)[C@H]([C@@H](C)O)NC(=O)[C@H](Cc4c[nH]c5ccccc45)NC1=O)C(=O)N[C@@H](CC(=O)O)C(=O)N[C@@H](CO)C(=O)N[C@@H](CCC(=O)O)C(=O)N[C@@H](CCCNC(=N)N)C(=O)N[C@@H](CCCCN)C(=O)N3)NC(=O)[C@H](C(C)C)NC(=O)[C@H](CC(C)C)NC(=O)CNC(=O)[C@H](CCC(=O)O)NC2=O` as the compound, how does the Retention_time [1] read?
Its Retention_time is 15.44 min.

What about the Ratio IC50 (HEK293) of the same compound?
The Ratio IC50 was 26.

What about the Retention_time [3] of the same compound?
The Retention_time was 9.87 min.

Which Retention_time [1] does the source give for `CC[C@H](C)[C@H](NC(=O)[C@@H](NC(=O)[C@H](CCCCN)NC(=O)[C@H](CCCCN)NC(=O)[C@H](CCCCN)NC(=O)[C@@H]1CSSC[C@@H]2NC(=O)[C@H](CCCCN)NC(=O)[C@H](CCCNC(=N)N)NC(=O)[C@H](C)NC(=O)[C@H](CO)NC(=O)[C@H](CC(=O)O)NC(=O)[C@@H]3CSSC[C@H](NC(=O)[C@H](C(C)C)NC(=O)[C@H](CC(C)C)NC(=O)CNC(=O)[C@H](CCC(=O)O)NC(=O)[C@H](CSSC[C@H](NC(=O)[C@@H](N)Cc4ccc(O)cc4)C(=O)N[C@@H](CCC(N)=O)C(=O)N[C@@H](CCCCN)C(=O)N[C@@H](Cc4c[nH]c5ccccc45)C(=O)N[C@@H](CCSC)C(=O)N[C@@H](Cc4c[nH]c5ccccc45)C(=O)N[C@@H]([C@@H](C)O)C(=O)N3)NC2=O)C(=O)N[C@@H](CCCNC(=N)N)C(=O)N[C@@H](CC(C)C)C(=O)N[C@@H](Cc2c[nH]c3ccccc23)C(=O)N1)C(C)C)C(=O)O` (HELM PEPTIDE1{Y.C.Q.K.W.M.W.T.C.D.S.A.R.K.C.C.E.G.L.V.C.R.L.W.C.K.K.K.V.I}$PEPTIDE1,PEPTIDE1,2:R3-16:R3|PEPTIDE1,PEPTIDE1,9:R3-21:R3|PEPTIDE1,PEPTIDE1,15:R3-25:R3$$$V2.0) here?
The Retention_time was 14.79 min.

What about the IC50 [2] of the same compound?
The IC50 was 4 nM.

And the Retention_time [3]?
The Retention_time was 9 min.

Which Retention_time [1] does the source give for `CSCC[C@@H]1NC(=O)[C@H](Cc2c[nH]c3ccccc23)NC(=O)[C@H](CCCCN)NC(=O)[C@H](CCC(N)=O)NC(=O)[C@@H](NC(=O)[C@@H](N)Cc2ccc(O)cc2)CSSC[C@@H]2NC(=O)[C@@H]3CSSC[C@@H](C(=O)N[C@@H](CCCCN)C(=O)N[C@@H](CCCCN)C(=O)N[C@@H](CCCCN)C(=O)N[C@@H](CC(C)C)C(=O)N[C@@H](Cc4c[nH]c5ccccc45)C(=O)O)NC(=O)[C@H](Cc4c[nH]c5ccccc45)NC(=O)[C@H](CC(C)C)NC(=O)[C@H](CCC(=O)O)NC(=O)[C@H](CSSC[C@H](NC(=O)[C@H]([C@@H](C)O)NC(=O)[C@H](Cc4c[nH]c5ccccc45)NC1=O)C(=O)N[C@@H](CC(=O)O)C(=O)N[C@@H](CO)C(=O)N[C@@H](CCC(=O)O)C(=O)N[C@@H](CCCNC(=N)N)C(=O)N[C@@H](CCCCN)C(=O)N3)NC(=O)[C@H](C(C)C)NC(=O)[C@H](Cc1ccc(O)cc1)NC(=O)CNC(=O)[C@H](CCC(=O)O)NC2=O` here?
Its Retention_time is 14.36 min.

And the IC50 [2]?
Its IC50 is over 3000 nM.

And the Retention_time [3]?
The Retention_time was 9.09 min.
